Test results published in ChEMBL document CHEMBL1123582, “Substituted 2-(2-hydroxyphenyl)benzimidazoles as potential agents for the control of periodontal diseases” (1987).
≈ marks a conversion by molar mass, not a printed value. Calls of active or inactive are those of the source. The calls are words filed in the database; no cut-off is given here.

Columns and labels:
[1] = test system: Aggregatibacter actinomycetemcomitans; assay: Evaluated for the in vitro minimum bactericidal concentration (MBC) against periopathogenic Actinobacillus actinomycetemcommitans bacteria; NE means not effective; type: functional, organism-based
Outline: (§1)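 Tube dilution test against A. actinomycetemcomitans Y4, kept in Trypticase Soy Broth with excess CaCO3. Compound stocks of 1 mg/100 μL EtOH or Me2SO were diluted at least 100-fold into 3-fold series in Bacto Anaerobe broth. Each tube got 50 μL of log-phase inoculum at 10⁸ cfu/mL and was incubated at 37 °C under anaerobic 5% CO2/10% H2/85% Ar. Values are μg/mL, consistent across triplicates.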

[2] = test system: Actinomyces viscosus; assay: Evaluated for the in vitro minimum bactericidal concentration (MBC) against periopathogenic Actinomycetes viscosus bacteria; NE means not effective; type: functional, organism-based
Outline: (§2)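 Tested against A. viscosus M100-2000, maintained in Trypticase Soy Broth with excess CaCO3, by tube dilution. EtOH or Me2SO stocks (1 mg/100 μL) were diluted at least 100-fold into 3-fold dilution series in Bacto Anaerobe broth. Tubes were seeded with 50 μL of 10⁸ cfu/mL log-phase culture and held at 37 °C in an anaerobic chamber (5% CO2, 10% H2, 85% Ar). Values are in μg/mL, consistent in triplicate.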

[3] = test system: Porphyromonas gingivalis; assay: Evaluated for the in vitro minimum bactericidal concentration (MBC) against periopathogenic Bacteroides gingivalis bacteria; NE means not effective; type: functional, organism-based
Outline: (§3)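 B. gingivalis 381, maintained in Trypticase Soy Broth plus excess CaCO3, was assayed by tube dilution. Stocks of 1 mg/100 μL in EtOH or Me2SO were diluted 100-fold or more to give 3-fold dilutions in Bacto Anaerobe broth. Inoculum was 50 μL of log-phase culture at 10⁸ cfu/mL, with incubation at 37 °C anaerobically (5% CO2/10% H2/85% Ar). Concentrations are μg/mL, consistent for triplicate assays.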

[4] = test system: Aggregatibacter actinomycetemcomitans; assay: Evaluated for the in vitro minimum bactericidal concentration (MBC) against periopathogenic Actinobacillus actinomycetemcommitans bacteria; type: functional; outline: as §1
[5] = test system: Actinomyces viscosus; assay: Evaluated for the in vitro minimum bactericidal concentration (MBC) against periopathogenic Actinomycetes viscosus bacteria; type: functional; outline: as §2
[6] = test system: Porphyromonas gingivalis; assay: Evaluated for the in vitro minimum bactericidal concentration (MBC) against periopathogenic Bacteroides gingivalis bacteria; type: functional; outline: as §3
[7] = test system: Actinomyces viscosus; assay: Evaluated for the in vitro minimum bactericidal concentration (MBC) against periopathogenic Actinomycetes viscosus bacteria;NE means not effective; type: functional, organism-based; outline: as §2
[8] = test system: Actinomyces viscosus; assay: Evaluated for the in vitro minimum bactericidal concentration (MBC) against periopathogenic Actinomycetes viscosus bacteria.; type: functional; outline: as §2

Structure (SMILES)	MBC [1]	MBC [2]	MBC [3]	MBC [4]	MBC [5]	MBC [6]	MBC [7]	MBC [8]
CCCCCCC(=O)c1ccc(O)c(-c2nc3cc(Cl)ccc3[nH]2)c1	inactive	inactive	inactive					
Oc1c(Br)cc(Br)cc1-c1nc2cc(C(F)(F)F)ccc2[nH]1				1 µg/mL (≈ 2.29 µM)	0.1 µg/mL (≈ 0.229 µM)	0.05 µg/mL (≈ 0.115 µM)		
Oc1ccccc1-c1nc2cc(C(F)(F)F)ccc2[nH]1	inactive					50 µg/mL (≈ 180 µM)	inactive	
CCCCC(=O)c1ccc(O)c(-c2nc3cc(C(F)(F)F)ccc3[nH]2)c1	inactive					0.5 µg/mL (≈ 1.38 µM)		0.5 µg/mL (≈ 1.38 µM)
Oc1c(Br)cc(Br)cc1-c1nc2cc(Cl)ccc2[nH]1				5 µg/mL (≈ 12.4 µM)	0.5 µg/mL (≈ 1.24 µM)	0.05 µg/mL (≈ 0.124 µM)		
N=C(NCCCCCCNC(=N)NC(=N)Nc1ccc(Cl)cc1)NC(=N)Nc1ccc(Cl)cc1 [CHLORHEXIDINE]				0.5 µg/mL (≈ 0.989 µM)	0.5 µg/mL (≈ 0.989 µM)	0.05 µg/mL (≈ 0.0989 µM)		
CCCCCCCCC(=O)c1ccc(O)c(-c2nc3cc(C(F)(F)F)ccc3[nH]2)c1					0.5 µg/mL (≈ 1.19 µM)	0.1 µg/mL (≈ 0.239 µM)		
CCCCCCCCC(=O)c1ccc(O)c(-c2nc3cc([N+](=O)[O-])ccc3[nH]2)c1	inactive	inactive	inactive					
O=C(Nc1ccc(Br)cc1)c1cc(Br)cc(Br)c1O [TRIBROMSALAN]				0.5 µg/mL (≈ 1.11 µM)	1 µg/mL (≈ 2.22 µM)	0.05 µg/mL (≈ 0.111 µM)		
CCCCCCCC(=O)c1ccc(O)c(-c2nc3cc(Cl)ccc3[nH]2)c1		inactive						
CCCCCC(=O)c1ccc(O)c(-c2nc3cc(C(F)(F)F)ccc3[nH]2)c1	inactive				0.5 µg/mL (≈ 1.33 µM)	0.1 µg/mL (≈ 0.266 µM)		
CCCCCCCCCC(=O)c1ccc(O)c(-c2nc3cc(C(F)(F)F)ccc3[nH]2)c1	inactive	inactive	inactive					
CCCCCCC(=O)c1ccc(O)c(-c2nc3cc(C)ccc3[nH]2)c1	inactive	inactive	inactive					
CCCC(=O)c1ccc(O)c(-c2nc3cc(C(F)(F)F)ccc3[nH]2)c1				5 µg/mL (≈ 14.4 µM)	0.5 µg/mL (≈ 1.44 µM)	0.05 µg/mL (≈ 0.144 µM)		
CCCCCCC(=O)c1ccc(O)c(-c2nc3cc(C(F)(F)F)ccc3[nH]2)c1	inactive				0.5 µg/mL (≈ 1.28 µM)	0.05 µg/mL (≈ 0.128 µM)		
CCCCCCCCC(=O)c1ccc(O)c(-c2nc3cc(Cl)ccc3[nH]2)c1	inactive	inactive	inactive					
CCCCCCCCC(=O)c1ccc(O)c(-c2nc3cc(C)ccc3[nH]2)c1	inactive				10 µg/mL (≈ 27.4 µM)			
CN(C)[C@@H]1C(O)=C(C(N)=O)C(=O)[C@@]2(O)C(O)=C3C(=O)c4c(O)cccc4[C@@](C)(O)[C@H]3C[C@@H]12 [TETRACYCLINE]				0.5 µg/mL (≈ 1.13 µM)	0.5 µg/mL (≈ 1.13 µM)	0.05 µg/mL (≈ 0.113 µM)		
CCCCCCCC(=O)c1ccc(O)c(-c2nc3cc(C(F)(F)F)ccc3[nH]2)c1	inactive				0.5 µg/mL (≈ 1.24 µM)	0.5 µg/mL (≈ 1.24 µM)		
Cc1ccc2[nH]c(-c3ccccc3O)nc2c1		inactive		1 µg/mL (≈ 4.46 µM)		1 µg/mL (≈ 4.46 µM)		
